Data reported in ChEMBL document CHEMBL1938326, “Synthesis and in vitro and in vivo anticancer activity of novel phenylmethylene bis-isoxazolo[4,5-b]azepines” (Bioorg Med Chem Lett, 2012).
Values after ≈ are worked out from the molar mass of the structure shown. Active and inactive are the calls of the source. The rule behind the calls is not given here.

Legend:
[1] = tested on: MCF7; test: Cytotoxicity against human MCF7 cells after 48 hrs by MTT assay; type: functional, cell-based; settings: MCF7, 48 h
In short: (§1)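 Cells grown with 10% FBS, 1% L-glutamine and antibiotics at 37 °C, 5% CO₂. Seeded at 1 × 10⁵ cells/mL and incubated 24 h. Compounds added from DMSO stocks, final DMSO <1%, for 48 h. MTT (2.5 mg/mL) added for 2 h, then OD read at 490 nm. IC50 (50% reduction in OD versus untreated) taken from dose–response curves; three independent determinations.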

[2] = tested on: HeLa; test: Cytotoxicity against human HeLa cells after 48 hrs by MTT assay; type: functional, cell-based; in short: as §1
[3] = Cytotoxicity against […] cells after 48 hrs by MTT assay; type: functional, cell-based; settings: Mus musculus, Ehrlich; in short: as §1
[4] = tested on: Mus musculus; test: Protective effect on haemopoietic system in Swiss albino mouse xenografted with […] cells assessed as RBC count at 10 mg/kg, ip qd administered for 9 days measured after 14 days; type: functional, organism-based; parameters: dose 10 mg/kg; settings: Ehrlich
In short: (§2)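 Swiss albino female mice (8 weeks, n = 10 per group) inoculated ip with EAC cells (0.2 mL of 2 × 10⁶ cells/mouse), then dosed daily for 9 days starting 24 h after inoculation. On day 14, hemoglobin, RBC, WBC and differential leukocyte counts were compared with uninoculated normal and EAC control groups; mean ± SEM.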

[5] = tested on: Mus musculus; test: Protective effect on haemopoietic system in Swiss albino mouse xenografted with […] cells assessed as WBC count at 10 mg/kg, ip qd administered for 9 days measured after 14 days; type: functional, organism-based; parameters: dose 10 mg/kg; settings: Ehrlich; in short: as §2
[6] = tested on: Mus musculus; test: Protective effect on haemopoietic system in Swiss albino mouse xenografted with […] cells assessed as change in lymphocytes count at 10 mg/kg, ip qd administered for 9 days measured after 14 days (reference value: 23 +/- 0.6 %); type: functional, Ehrlich; settings: route intraperitoneal; in short: as §2
[7] = Antitumor activity against […] cells xenografted in Swiss albino mouse assessed as packed cell volume at 10 mg/kg, ip qd administered for 9 days measured after 14 days (reference value: 2.8 +/- 0.5 ml); type: functional, Ehrlich; settings: route intraperitoneal
[8] = tested on: Ehrlich; test: Antitumor activity against […] cells xenografted in Swiss albino mouse assessed as viable tumor cell count at 10 mg/kg, ip qd administered for 9 days measured after 14 days by trypan blue assay; type: functional, organism-based; parameters: dose 10 mg/kg
[9] = tested on: Mus musculus; test: Protective effect on haemopoietic system in Swiss albino mouse xenografted with […] cells assessed as change in lymphocytes count at 5 mg/kg, ip qd administered for 9 days measured after 14 days (reference value: 23 +/- 0.6 %); type: functional, Ehrlich; settings: route intraperitoneal; in short: as §2
[10] = tested on: Mus musculus; test: Protective effect on haemopoietic system in Swiss albino mouse xenografted with […] cells assessed as change in neutrophils count at 5 mg/kg, ip qd administered for 9 days measured after 14 days (reference value: 73 +/- 1.3 %); type: functional, Ehrlich; settings: route intraperitoneal; in short: as §2
[11] = tested on: Mus musculus; test: Protective effect on haemopoietic system in Swiss albino mouse xenografted with […] cells assessed as RBC count at 5 mg/kg, ip qd administered for 9 days measured after 14 days; type: functional, organism-based; parameters: dose 5 mg/kg; settings: Ehrlich; in short: as §2
[12] = Antitumor activity against […] cells xenografted in Swiss albino mouse assessed as mean survival time at 10 mg/kg, ip qd administered for 9 days measured after 14 days (reference value: 13.7+/- 0.4 days); type: functional, Ehrlich; settings: route intraperitoneal
In short: (§3)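 Female Swiss albino mice, 8 weeks old and 20–25 g, received 0.2 mL of 2 × 10⁶ EAC cells/mouse i.p. on day 0. Daily dosing started 24 h later and ran 9 days; controls received sterile saline i.p. After day-14 sacrifice of five per group, mortality was recorded daily for 30 days. MST = (first + last death day)/2; %ILS = [(MST treated/MST control) − 1] × 100.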

[13] = tested on: Mus musculus; test: Toxicity in Swiss albino mouse xenografted with […] cells assessed as change in body weight at 10 mg/kg, ip qd administered for 9 days measured after 14 days (reference value: 12.2 +/- 0.8 g); type: organism-based, Ehrlich; parameters: dose 10 mg/kg, route intraperitoneal; settings: in vivo, 336 h
[14] = tested on: Mus musculus; test: Toxicity in Swiss albino mouse xenografted with human EAC cells assessed as change in body weight at 5 mg/kg, ip qd administered for 9 days measured after 14 days (reference value: 12.2 +/- 0.8 g); type: organism-based, Ehrlich; parameters: dose 5 mg/kg, route intraperitoneal; settings: in vivo, 336 h
[15] = tested on: Mus musculus; test: Protective effect on haemopoietic system in Swiss albino mouse xenografted with […] cells assessed as change in hemoglobin level at 5 mg/kg, ip qd administered for 9 days measured after 14 days (reference value: 5.8 +/- 0.7 g%); type: functional, Ehrlich; settings: route intraperitoneal; in short: as §2
[16] = Antitumor activity against […] cells xenografted in Swiss albino mouse assessed as mean survival time at 5 mg/kg, ip qd administered for 9 days measured after 14 days (reference value: 13.7+/- 0.4 days); type: functional, Ehrlich; settings: route intraperitoneal; in short: as §3
[17] = Antitumor activity against […] cells xenografted in Swiss albino mouse assessed as increase in life span at 5 mg/kg, ip qd administered for 9 days; type: functional, Ehrlich; settings: route intraperitoneal; in short: as §3
[18] = Antitumor activity against […] cells xenografted in Swiss albino mouse assessed as change in tumor volume at 10 mg/kg, ip qd administered for 9 days measured after 14 days (reference value: 12.1 +/- 0.9 ml); type: functional, Ehrlich; settings: route intraperitoneal
[19] = tested on: Mus musculus; test: Reduction in ascetic fluid volume in Swiss albino mouse xenografted with […] cells at 5 to 10 mg/kg, ip qd administered for 9 days measured after 14 days; type: functional, organism-based; settings: Ehrlich
[20] = Antitumor activity against […] cells xenografted in Swiss albino mouse assessed as increase in life span at 10 mg/kg, ip qd administered for 9 days; type: functional, Ehrlich; settings: route intraperitoneal; in short: as §3
[21] = tested on: Mus musculus; test: Protective effect on haemopoietic system in Swiss albino mouse xenografted with […] cells assessed as change in neutrophils count at 10 mg/kg, ip qd administered for 9 days measured after 14 days (reference value: 73 +/- 1.3 %); type: functional, Ehrlich; settings: route intraperitoneal; in short: as §2
[22] = tested on: Mus musculus; test: Protective effect on haemopoietic system in Swiss albino mouse xenografted with […] cells assessed as change in monocytes count at 10 mg/kg, ip qd administered for 9 days measured after 14 days (reference value: 2.4 +/- 0.1 %); type: functional, Ehrlich; settings: route intraperitoneal; in short: as §2
[23] = tested on: Mus musculus; test: Protective effect on haemopoietic system in Swiss albino mouse xenografted with […] cells assessed as WBC count at 5 mg/kg, ip qd administered for 9 days measured after 14 days; type: functional, organism-based; parameters: dose 5 mg/kg; settings: Ehrlich; in short: as §2
[24] = tested on: Mus musculus; test: Protective effect on haemopoietic system in Swiss albino mouse xenografted with […] cells assessed as change in hemoglobin level at 10 mg/kg, ip qd administered for 9 days measured after 14 days (reference value: 5.8 +/- 0.7 g%); type: functional, Ehrlich; settings: route intraperitoneal; in short: as §2
[25] = Antitumor activity against […] cells xenografted in Swiss albino mouse assessed as packed cell volume at 5 mg/kg, ip qd administered for 9 days measured after 14 days (reference value: 2.8 +/- 0.5 ml); type: functional, Ehrlich; settings: route intraperitoneal
[26] = Antitumor activity against […] cells xenografted in Swiss albino mouse assessed as change in tumor volume at 5 mg/kg, ip qd administered for 9 days measured after 14 days (reference value: 12.1 +/- 0.9 ml); type: functional, Ehrlich; settings: route intraperitoneal
[27] = tested on: Mus musculus; test: Protective effect on haemopoietic system in Swiss albino mouse xenografted with […] cells assessed as change in monocytes count at 5 mg/kg, ip qd administered for 9 days measured after 14 days (reference value: 2.4 +/- 0.1 %); type: functional, Ehrlich; settings: route intraperitoneal; in short: as §2
[28] = tested on: Ehrlich; test: Antitumor activity against […] cells xenografted in Swiss albino mouse assessed as viable tumor cell count at 5 mg/kg, ip qd administered for 9 days measured after 14 days by trypan blue assay; type: functional, organism-based; parameters: dose 5 mg/kg

In the case of `Cc1noc2c1N=C(c1ccccc1)CC(c1ccccc1)C2C(c1ccccc1)C1c2onc(C)c2N=C(c2ccccc2)CC1c1ccccc1` (centres undefined), the IC50 [1] is reported as 68.9 µg/mL (≈ 99.4 µM), the IC50 [2] is reported as 68.7 µg/mL (≈ 99.2 µM) and the IC50 [3] is reported as 66.5 µg/mL (≈ 96 µM).

`Cc1ccc(C2CC(c3ccccc3)=Nc3c(C)noc3C2C(c2ccccc2)C2c3onc(C)c3N=C(c3ccccc3)CC2c2ccc(C)cc2)cc1` (centres undefined) gave an IC50 [1] of 50.1 µg/mL (≈ 69.5 µM), an IC50 [2] of 53.3 µg/mL (≈ 73.9 µM) and an IC50 [3] of 51.6 µg/mL (≈ 71.6 µM).

With `Cc1noc2c1N=C(c1ccco1)CC(c1ccccc1)C2C(c1ccccc1)C1c2onc(C)c2N=C(c2ccco2)CC1c1ccccc1` (centres undefined) the IC50 [1] was 35.9 µg/mL (≈ 53.4 µM), the Activity [4] was “Active” and the Activity [5] was “Active”. The Activity [6] was 46%, the Activity [7] was 1.6 mL and the Activity [8] was “Active”. For the same compound, the Activity [9] was 29%, the Activity [10] was 63% and the Activity [11] was “Active”. The MSD [12] was 18.3 days, the Activity [13] was 9.6 g and the Activity [14] was 10.6 g. For the same compound, the IC50 [2] was 32.7 µg/mL (≈ 48.6 µM), the Activity [15] was 6 g% and the MSD [16] was 14.9 days. The Activity [17] was 8.8%, the Activity [18] was 8.5 mL and the Activity [19] was “Active”. The IC50 [3] was 28.9 µg/mL (≈ 43 µM), the Activity [20] was 33.6% and the Activity [21] was 49%. For the same compound, the Activity [22] was 1.7%, the Activity [23] was “Active” and the Activity [24] was 7.4 g%. It also gave an Activity [25] of 2.1 mL, an Activity [26] of 11 mL and an Activity [27] of 2.1%.

`Cc1ccc(C(C2c3onc(C)c3N=C(c3ccccc3)CC2c2ccccc2)C2c3onc(C)c3N=C(c3ccccc3)CC2c2ccccc2)cc1` (centres undefined) showed an IC50 [1] of 41.9 µg/mL (≈ 59.3 µM), an IC50 [2] of 38.4 µg/mL (≈ 54.3 µM) and an IC50 [3] of 48.2 µg/mL (≈ 68.2 µM).

In the case of `Cc1ccc(C2=Nc3c(C)noc3C(C(c3ccccc3)C3c4onc(C)c4N=C(c4ccc(C)cc4)CC3c3ccccc3)C(c3ccccc3)C2)cc1` (centres undefined), the IC50 [1] is reported as 55.9 µg/mL (≈ 77.5 µM), the IC50 [2] is reported as 55.1 µg/mL (≈ 76.4 µM) and the IC50 [3] is reported as 50.1 µg/mL (≈ 69.5 µM).

`Cc1noc2c1N=C(c1ccc(Cl)cc1)CC(c1ccccc1)C2C(c1ccccc1)C1c2onc(C)c2N=C(c2ccc(Cl)cc2)CC1c1ccccc1` (centres undefined) showed an IC50 [1] of 61.1 µg/mL (≈ 80.2 µM), an IC50 [2] of 60.2 µg/mL (≈ 79 µM) and an IC50 [3] of 58.5 µg/mL (≈ 76.8 µM).

For `COc1ccc(C2CC(c3ccccc3)=Nc3c(C)noc3C2C(c2ccccc2)C2c3onc(C)c3N=C(c3ccccc3)CC2c2ccc(OC)cc2)cc1` (centres undefined), the IC50 [1] was 53.8 µg/mL (≈ 71.5 µM), the IC50 [2] was 45.6 µg/mL (≈ 60.6 µM) and the IC50 [3] was 40.1 µg/mL (≈ 53.3 µM).

Compound `Cc1noc2c1N=C(c1ccccc1)CC(c1ccccc1)C2C(c1ccc(Cl)cc1)C1c2onc(C)c2N=C(c2ccccc2)CC1c1ccccc1` (centres undefined) has an IC50 [1] of 59 µg/mL (≈ 81.1 µM), an IC50 [2] of 55.9 µg/mL (≈ 76.9 µM) and an IC50 [3] of 60.4 µg/mL (≈ 83 µM).

For `Cc1noc2c1N=C(c1cccs1)CC(c1ccccc1)C2C(c1ccccc1)C1c2onc(C)c2N=C(c2cccs2)CC1c1ccccc1` (centres undefined), the IC50 [1] was 24.1 µg/mL (≈ 34.2 µM), the Activity [4] was “Active” and the Activity [5] was “Active”. For the same compound, the Activity [6] was 51%, the Activity [7] was 1.1 mL and the Activity [8] was “Active”. For the same compound, the Activity [28] was “Active”, the Activity [9] was 35% and the Activity [10] was 54%. For the same compound, the Activity [11] was “Active”, the MSD [12] was 23.8 days and the Activity [13] was 6.7 g. The Activity [14] was 8.3 g, the IC50 [2] was 28.5 µg/mL (≈ 40.4 µM) and the Activity [15] was 7.3 g%. It also gave an MSD [16] of 17.8 days, an Activity [17] of 29.9% and an Activity [18] of 4.9 mL. The Activity [19] was “Active”, the IC50 [3] was 26.1 µg/mL (≈ 37 µM) and the Activity [20] was 73.7%. The Activity [21] was 36%, the Activity [22] was 1.4% and the Activity [23] was “Active”. For the same compound, the Activity [24] was 8.5 g%, the Activity [25] was 1.8 mL and the Activity [26] was 7.3 mL. It also gave an Activity [27] of 1.9%.

With `COc1ccc(C(C2c3onc(C)c3N=C(c3ccccc3)CC2c2ccccc2)C2c3onc(C)c3N=C(c3ccccc3)CC2c2ccccc2)cc1` (centres undefined) the IC50 [1] was 57.3 µg/mL (≈ 79.3 µM), the IC50 [2] was 65.9 µg/mL (≈ 91.2 µM) and the IC50 [3] was 41.9 µg/mL (≈ 58 µM).
